According to article PMC10439066 (Drugs in R&D, 2023):
Numbering of substitutions follows the chain as printed.

How the values were obtained:
[1] = system: adult premenopausal women with endometriosis-related pain symptoms; experiment: AKRENDO1 phase IIa trial, liver laboratory parameters; format: in vivo, human
Summary of the method: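 Over 12 weeks of oral dosing or placebo, ALT, AST, total bilirubin and INR were measured at all visits except visit 2. Baseline was the last value before treatment start (visit 3, otherwise screening). Suspected liver injury was worked up per FDA 2009 DILI guidance. Severity was graded by DILI Expert Working Group criteria and causality by RUCAM. Post-baseline ALT was classed by ULN multiples.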

recombinant human AKR1C2 = target: T1, recombinant human AKR1C2 (Homo sapiens, UniProt P52895); experiment: Related enzyme screen; format: biochemical; settings: preclinical screen
T1 sequence (P52895 1-323): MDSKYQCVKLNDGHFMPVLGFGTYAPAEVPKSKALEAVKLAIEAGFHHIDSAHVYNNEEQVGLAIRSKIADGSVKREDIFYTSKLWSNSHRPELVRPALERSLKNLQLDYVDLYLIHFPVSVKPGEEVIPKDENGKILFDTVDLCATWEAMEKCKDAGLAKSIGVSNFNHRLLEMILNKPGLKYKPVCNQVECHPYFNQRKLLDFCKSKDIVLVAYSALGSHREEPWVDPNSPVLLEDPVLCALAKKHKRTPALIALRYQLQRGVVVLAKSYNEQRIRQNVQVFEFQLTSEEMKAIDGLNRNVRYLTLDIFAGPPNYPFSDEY

female monkeys = experiment: Repeat-dose in vivo toxicity study, monkey; parameters: species or system cynomolgus macaque monkeys (Macaca fascicularis); settings: cynomolgus monkey
progesterone receptor = settings: cited from earlier work
recombinant human AKR1C1 = target: T2, recombinant human AKR1C1 (Homo sapiens, UniProt Q04828); experiment: Related enzyme screen; format: biochemical; settings: preclinical screen
T2 sequence (Q04828 1-323): T1 sequence (P52895 1-323) with V38T, H47R, V54L, S87C, M151V, H170R, L172Q

[2] = system: healthy pre- and postmenopausal women; settings: cited from earlier work
endometriotic lesions = settings: cited from earlier work
[3] = 3 mg OD n = 11, largest value per participant
[4] = 3 mg OD n = 11, treatment-emergent
[5] = 10 mg OD n = 31, largest value per participant
[6] = 10 mg OD n = 31, treatment-emergent
[7] = 30 mg BID n = 11, largest value per participant
[8] = 30 mg BID n = 11, treatment-emergent
[9] = 30 mg OD n = 10, largest value per participant
[10] = 30 mg OD n = 10, treatment-emergent
[11] = 60 mg BID n = 27, largest value per participant
[12] = 60 mg BID n = 27, treatment-emergent

CN(CCC(=O)O)C(=O)c1ccc2c(c1)CC[C@@H]1[C@@H]2CC[C@]2(C)C(c3cncc(F)c3)=CC[C@@H]12 [BAY1128688]
ALT > 2 × ULN and ≤3 × ULN [1, 3]: 0 n (%) | ALT > 3 × ULN and ≤5 × ULN [1, 3]: 0 n (%) | ALT > 5 × ULN and ≤8 × ULN [1, 3]: 0 n (%) | ALT > 8 × ULN [1, 3]: 0 n (%) | AST > 3 × ULN and ≤5 × ULN [1, 3]: 0 n (%) | AST > 8 × ULN [1, 3]: 0 n (%) | ALT, total number of participants with > 2 × ULN [1, 4]: 0 n (%) | AST, total number of participants with > 2 × ULN [1, 4]: 0 n (%) | Bilirubin in serum > 2 × ULN [1, 4]: 0 n (%) | ALT > 2 × ULN and ≤3 × ULN [1, 5]: 1 (3.2) n (%) | ALT > 3 × ULN and ≤5 × ULN [1, 5]: 0 n (%) | ALT > 5 × ULN and ≤8 × ULN [1, 5]: 0 n (%) | ALT > 8 × ULN [1, 5]: 0 n (%) | AST > 3 × ULN and ≤5 × ULN [1, 5]: 0 n (%) | AST > 8 × ULN [1, 5]: 0 n (%) | ALT, total number of participants with > 2 × ULN [1, 6]: 1 (3.2) n (%) | AST, total number of participants with > 2 × ULN [1, 6]: 0 n (%) | Bilirubin in serum > 2 × ULN [1, 6]: 0 n (%) | ALT > 2 × ULN and ≤3 × ULN [1, 7]: 0 n (%) | ALT > 3 × ULN and ≤5 × ULN [1, 7]: 0 n (%) | ALT > 5 × ULN and ≤8 × ULN [1, 7]: 0 n (%) | ALT > 8 × ULN [1, 7]: 0 n (%) | AST > 3 × ULN and ≤5 × ULN [1, 7]: 0 n (%) | AST > 8 × ULN [1, 7]: 0 n (%) | ALT, total number of participants with > 2 × ULN [1, 8]: 0 n (%) | AST, total number of participants with > 2 × ULN [1, 8]: 0 n (%) | Bilirubin in serum > 2 × ULN [1, 8]: 0 n (%) | ALT > 2 × ULN and ≤3 × ULN [1, 9]: 0 n (%) | ALT > 3 × ULN and ≤5 × ULN [1, 9]: 2 (20.0) n (%) | ALT > 5 × ULN and ≤8 × ULN [1, 9]: 0 n (%) | ALT > 8 × ULN [1, 9]: 1 (10.0) n (%) | AST > 3 × ULN and ≤5 × ULN [1, 9]: 0 n (%) | AST > 8 × ULN [1, 9]: 1 (10.0) n (%) | ALT, total number of participants with > 2 × ULN [1, 10]: 3 (30.0) n (%) | AST, total number of participants with > 2 × ULN [1, 10]: 1 (10.0) n (%) | Bilirubin in serum > 2 × ULN [1, 10]: 1 (10.0) n (%) | ALT > 2 × ULN and ≤3 × ULN [1, 11]: 1 (3.7) n (%) | ALT > 3 × ULN and ≤5 × ULN [1, 11]: 3 (11.1) n (%) | ALT > 5 × ULN and ≤8 × ULN [1, 11]: 1 (3.7) n (%) | ALT > 8 × ULN [1, 11]: 1 (3.7) n (%) | AST > 3 × ULN and ≤5 × ULN [1, 11]: 2 (7.4) n (%) | AST > 8 × ULN [1, 11]: 1 (3.7) n (%) | ALT, total number of participants with > 2 × ULN [1, 12]: 6 (22.2) n (%) | AST, total number of participants with > 2 × ULN [1, 12]: 3 (11.1) n (%) | Bilirubin in serum > 2 × ULN [1, 12]: 2 (7.4) n (%) | Dose-dependency of increase in liver transaminases up to liver injury ([1]; AKRENDO1): Risk increased with dose, but extent of ALT increase/liver injury not directly correlated with exposure | Dose-dependency of isolated increase in serum bilirubin ([1]; AKRENDO1): Directly correlated with exposure | Timing of increase in liver transaminases up to liver injury ([1]; AKRENDO1): >8 weeks of exposure to BAY1128688 | time to restoration of normal ALT levels ([1]; after end of treatment): up to 3 months | participants with ALT increase > 5 × ULN ([1]; all dose groups): Three | participants with increased ALT > 3 × ULN ([1]; all dose groups, 90 exposed): eight | hepatotoxicity (elevations in serum ALT) ([1]; at around 12 weeks of treatment): Dose-/exposure-dependent hepatotoxicity was observed | activity against related enzyme (recombinant human AKR1C2): no relevant activity | Increase in liver transaminases in animal toxicology study (female monkeys): Not observed in cynomolgus monkey animal toxicology study with BAY1128688 | Isolated increase in serum bilirubin in animal toxicology study (female monkeys): Observed in cynomolgus monkey animal toxicology study with BAY1128688 | agonism or antagonism (progesterone receptor): no relevant agonism or antagonism | activity against related enzyme (recombinant human AKR1C1): no relevant activity | increases in ALT or AST ([2]; 90 mg OD and 60 mg BID, 2 weeks): no increases | influence on bile acid metabolism ([2]; exploratory evaluation of bile acids): did not indicate any influence | ovarian cycles ([2]; healthy premenopausal women, up to 60 mg BID for 28 days): normal ovarian cycles were maintained | serum androsterone ([2]; multiple doses): dose-dependent increase | effect on endometriotic lesions compared with vehicle group (endometriotic lesions): reduced endometriotic lesions | ovarian cyclicity after treatment (endometriotic lesions): remained unchanged
